In paper PMC11062580 (Science Advances, 2024):

How the values were obtained:
tau aggregation = details: phase 2 (curcumin) and phase 3 (methylene blue/LMTX) trials; cited from earlier work
Body weight of PS19 mice = format: in vivo, mouse; details: 10 mg/kg i.v. weekly for 10 weeks, with intranasal mannitol; n = 13 per group
[1] = test system: phosphorylated tau (ptau) pSer^202/Thr^205; experiment: AT8 immunohistochemistry of hippocampus; format: in vivo, mouse; details: 10 mg/kg i.v. weekly for 10 weeks; n = 6 per group
Procedure, shortened: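 PS19 mice seeded stereotaxically with 1.5 µl recombinant K18+ tau fibril seeds (5 µg/µl). Dosing began 2 weeks later: tail-vein 10 mg/kg weekly for 10 weeks, with intranasal mannitol; vehicle was PBS. Brain sections were stained with AT8 (pSer202/Thr205) at 4°C overnight, then biotinylated anti-mouse secondary (1:1000, 1 h, 37°C). AT8-positive staining was quantified in hippocampal CA1 and CA3.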

tau K18^+ fibrils [2] = experiment: Dot blot with anti-amyloid OC antibody; format: biochemical; details: 7-DP 2.5-100 μM or MNPs-DP 0.005-0.02 mg/ml, 24 h
AD tau fibrils = experiment: TEM of AD-extracted tau fibrils after treatment; format: biochemical; details: 0.02 mg/ml (86 μM 7-DP for MNPs-DP), 48 hours, 37°C; n = 10 images
tau K18^+ fibrils [3] = experiment: TEM of preformed tau K18+ fibrils after treatment; format: biochemical; details: 7-DP 2.5-100 μM or MNPs-DP 0.005-0.02 mg/ml, 24 hours
tau K18^+ fibrils [4] = experiment: TEM of tau K18+ aggregation with inhibitor; format: biochemical; details: 20 μM tau K18+, 48 h; 5-100 μM peptide or MNPs-DP 0.005-0.04 mg/ml
Procedure, shortened: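 Recombinant tau K18+ (20 µM final, PBS pH 7.4) was aggregated with 40 µM ThT, 15 µM heparin and 1 mM DTT at 37°C with 700 rpm double orbital shaking. Test peptide was at 5–100 µM; nanoparticles at 0.005–0.04 mg/ml. For TEM, 6 µl sample went on glow-discharged carbon grids for 5 min, then 2% uranyl acetate for 2 min.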

PS19 mice [5] = experiment: Novel object recognition test; format: in vivo, mouse; details: 10 mg/kg i.v. weekly for 10 weeks, n = 13
Procedure, shortened: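 PS19 mice seeded with K18+ fibrils, then weekly i.v. 10 mg/kg for 10 weeks with intranasal mannitol; PBS vehicle. Arena habituation was 10 min, 24 h before testing. Acquisition: two identical objects, 10 min. After 90 min in the home cage, retention: one familiar and one novel object, 10 min. Exploration was nose, mouth or forepaw contact. DR = TC/(TR + TC); […].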

tau K18^+ fibrils [6] = experiment: ThT fragmentation assay of preformed tau K18+ fibrils; format: biochemical
PS19 mice [7] = experiment: Serum AST as index of hepatic toxicity; format: in vivo, mouse; details: 10 mg/kg i.v. weekly for 10 weeks; n = 13; ELISA
C57BL/6J mice brain = experiment: BBB penetration, Fe in brain by ICP-MS; format: in vivo, mouse; details: 10 mg/kg tail vein with intranasal mannitol; 2 hours; n = 3 per group
Procedure, shortened: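 Wild-type C57BL/6J mice aged 2 months received 20 μl of 2% mannitol intranasally, then test nanoparticles at 10 mg/kg by tail vein; controls received PBS. Mice were euthanized after 2 h and perfused. Half-brains were dried at 105°C, digested in concentrated HNO3/HCl at 80°C for 2 h and diluted. Fe was quantified by ICP-MS.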

PS19 mice [8] = experiment: Barnes maze test; format: in vivo, mouse; details: 10 mg/kg i.v. weekly for 10 weeks
Procedure, shortened: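 Mice were seeded with K18+ fibrils (2-month males, 6-month females) and given weekly tail-vein 10 mg/kg for 10 weeks plus intranasal mannitol; PBS vehicle; C57BL/6J controls. Maze had 20 holes with an escape box. Acquisition was 10 trials (2/day, 15-min interval, 2 min each). Probe came 1 day later: tunnel replaced, 90 s, with primary latency and target-hole entries. Testing was blinded and randomized.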

PS19 mice [9] = experiment: H&E histology of major organs; format: in vivo, mouse; details: 10 mg/kg i.v. weekly for 10 weeks
Procedure, shortened: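 Seeded PS19 mice were treated weekly i.v. at 10 mg/kg for 10 weeks with intranasal mannitol. Heart, liver, spleen, lung and kidney (n = 3) were fixed in 4% buffered formalin at 4°C overnight and embedded in paraffin. Sections of 5 µm were stained with hematoxylin and eosin.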

For `COc1cc(/C=C/C(=O)CC(=O)/C=C/c2ccc(O)c(OC)c2)ccc1O` [curcumin], the clinical efficacy (tau aggregation) is listed as “have yet to show efficacy in treating disease”.

For `CN(C)c1ccc2nc3ccc(=[N+](C)C)cc-3sc2c1` [methylene blue/LMTX, methylene blue], the clinical efficacy (tau aggregation) is listed as “have yet to show efficacy in treating disease”.

For MNPs-D-TLKIVWC [MNPs-DP], the “body weight of PS19 mice” value (Body weight of PS19 mice) was “consistent increase in body weights”, the “AT8-positive tau pathology in hippocampus CA1 and CA3” value [1] was “significantly limited tau pathology in both the CA1 and CA3 regions” and the “binding of anti-amyloid OC antibody to tau K18+ fibrils” value (tau K18^+ fibrils [2]) was “decrease of binding to anti-amyloid OC antibody”. The “fragmentation of AD-extracted tau fibrils by MNPs-DP or MNPs” value (AD tau fibrils) was “fragmented AD-extracted tau fibrils after a 48-hour incubation”, the “dose-dependent number/abundance of tau K18+ fibrils under TEM” value (tau K18^+ fibrils [3]) was “reduction of the abundance of tau K18^+ fibrils and a concurrent increase in the number of globular species” and the “counts and length of tau K18+ fibrils (TEM)” value (tau K18^+ fibrils [4]) was “reduced the length of tau fibrils in a dose-dependent manner”. For the same compound, the “exploration of novel versus familiar object” value (PS19 mice [5]; 90-min interval) was “explored the novel object significantly longer than the familiar one”, the “discriminatory index (DI)” value (PS19 mice [5]; versus vehicle) was “appeared to significantly improve the discriminatory index” and the “discriminatory ratio (DR)” value (PS19 mice [5]; versus vehicle) was “appeared to significantly improve the discriminatory index (DI; Fig. 5G) and discriminatory ratio (DR)”. For the same compound, the “fragmentation of preformed tau K18+ fibrils, MNPs-DP and MNPs (ThT)” value (tau K18^+ fibrils [6]; 20 μM tau K18+ fibrils, MNPs-DP or MNPs 0.02 mg/ml, added at 10 hours, reference 50 μM 7-DP) was “fragmented preformed tau K18^+ fibrils as evidenced by the decrease of ThT signal”, the “dose-dependent ThT fluorescence intensity of tau K18+ fibrils” value (tau K18^+ fibrils [6]; 7-DP 2.5-100 μM or MNPs-DP 0.005, 0.01, 0.02 mg/ml) was “reduction of ThT fluorescence intensity” and the “serum AST levels” value (PS19 mice [7]) was “comparable to the vehicle groups”. The “BBB penetration” value (C57BL/6J mice brain) was “can cross the BBB”, the “memory function in probe trial, overall” value (PS19 mice [8]; compared with PBS-treated PS19 mice) was “comparable performance to WT mice and a significant improvement in memory function compared with PBS-treated PS19 mice” and the “latency time to find escape hole, learning period” value (PS19 mice [8]; n = 13, 6 days) was “learned a new task quicker with a shorter latency time to find the escape hole compared to the vehicle- or naked MNP-treated PS19 mice”. For the same compound, the “histology of liver, spleen, heart, lung, kidney” value (PS19 mice [9]; H&E, n = 3, 100 day post-injection) was “no evidence of toxic changes or cell death in cellular structures” and the “overall toxicity after 10 weeks” value (PS19 mice [9]; PS19 mice) was “without apparent toxic side effects in other body systems”.
